The target of data set [1] is T1, Mu-type opioid receptor (Homo sapiens, UniProt P35372). The experiment in a line: Agonist activity at human MOR expressed in HEK293T cells assessed as inhibition of forskolin-stimulated cAMP accumulation incubated for 30 mins by Glo-sensor cAMP assay. The data set is classed as functional, cell-based. In short, it runs like this: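 HEK293T cells transiently co-transfected with human MOR and a luciferase-based cAMP biosensor. Gαi-mediated cAMP inhibition read by luminescence. EC50 given as pEC50 ± SEM, triplicate runs.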

Data set [2] deals with T1, Mu-type opioid receptor. The experiment in a line: Agonist activity at human MOR expressed in HEK-293T cells assessed as inhibition of forskolin-stimulated cAMP accumulation incubated for 30 mins by Glo-sensor cAMP assay relative to DAMGO. The data set is classed as functional, cell-based. The conditions noted are these: HEK293T. In short, it runs like this: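 HEK293T cells transiently co-transfected with human MOR and a luciferase-based cAMP biosensor. Gαi-mediated cAMP inhibition read by luminescence. […] EC50 given as pEC50 ± SEM, triplicate runs.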
A general note: cAMP levels reflect the balance of adenylyl cyclase and phosphodiesterase activity.

For data set [3], the target named is T1, Mu-type opioid receptor. As to the kind of experiment: Agonist activity at human MOR receptor expressed in HTLA cells co-expressing TEV-fused-beta-arrestin2 assessed as induction of beta-arrestin2 recruitment by Tango assay relative to DAMGO. The data set is classed as functional, cell-based. In short, it runs like this:
(§1)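 HTLA cells expressing TEV-fused β-arrestin2 transiently transfected with a human MOR Tango construct. β-arrestin2 recruitment measured. […] Mean pEC50 ± SEM and Emax% ± SEM from triplicate runs.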
In general terms: Recruitment of arrestin is a read-out of receptor activation apart from second messengers.

For data set [4], the target named is T1, Mu-type opioid receptor. The experiment in a line: Agonist activity at human MOR receptor expressed in HTLA cells co-expressing TEV-fused-beta-arrestin2 assessed as induction of beta-arrestin2 recruitment by Tango assay. It is filed as functional, cell-based. Put shortly:
as §1

The target in data set [5] is T1, Mu-type opioid receptor. As to the kind of experiment: Agonist activity at human MOR expressed in CHO-K1 cells co-expressing beta-arrestin2 assessed as beta-arrestin2 EFC recruitment measured after 90 mins by PathHunter assay. It is filed as functional, cell-based. In short, it runs like this:
(§2)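 CHO-K1 cells stably expressing human μOR grown to confluency and seeded overnight at 37 °C, 5% CO2. 5× dilution series of compound in Opti-MEM added for 90 min at 37 °C. Detection reagent then added for 60 min at room temperature in the dark, and chemiluminescence read.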

Data set [6] has as its target T1, Mu-type opioid receptor. As to the kind of experiment: Agonist activity at human MOR expressed in CHO-K1 cells co-expressing beta-arrestin2 assessed as beta-arrestin2 EFC recruitment measured after 90 mins by PathHunter assay relative to control. It is filed as functional, cell-based. Put shortly: as §2
Data set [7] has as its target T1, Mu-type opioid receptor. As to the kind of experiment: Partial agonist activity at human MOR expressed in HEK293T cells co-expressing Galpha-RLuc8:Gbeta:Ggamma-GFP2 assessed as maximal Gi-1 activation measured after 15 mins by BRET assay relative to control. The data set is classed as functional, cell-based. The conditions noted are these: filed as partial agonist. A general note: In BRET a luciferase serves as donor, and the signal depends on an acceptor being close.

For data set [8], the target named is GABA-A receptor; anion channel (Rattus norvegicus) (UniProt O09028+P15431+P18506+P18508+P19969+P20236+P23574+P23576+P28471+P28473+P30191+P62813+P63079+P63138+Q91ZM7+Q9ES14). As to the kind of experiment: Partial agonist activity at GABAA receptor in rat brain slice assessed as induction of receptor-mediated inhibitory postsynaptic current at 10 uM by Whole cell electrophysiology. The data set is classed as tissue-based. The conditions noted are these: filed as partial agonist. Put shortly: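 Horizontal VTA slices (200 μm) from male Sprague–Dawley rats. Whole-cell voltage clamp at −70 mV, 33 °C, KCl internal. GABAA IPSCs isolated with 10 μM DNQX and evoked by paired pulses every 10 s. Drug (10 μM) bath applied. Mean IPSC amplitude at minutes 4–7 of drug compared with the 4 min baseline.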

Data set [9] addresses Voltage-dependent L-type calcium channel subunit alpha-1C (Rattus norvegicus, UniProt P22002). The experiment in a line: Displacement of [3H]Diltiazem from Cav1.2 in rat brain at 10 uM incubated for 120 mins by radiometric scintillation counting analysis. The conditions noted are these: 2 h. The data set is classed as tissue-based.
Data set [10] has as its target T1, Mu-type opioid receptor. The experiment in a line: Partial agonist activity at human MOR expressed in HEK293T cells co-expressing Galpha-RLuc8:Gbeta:Ggamma-GFP2 assessed as Galpha-i/o activation measured after TRUPATH assay. The data set is classed as functional, cell-based. The conditions noted are these: filed as partial agonist.
The target of data set [11] is Mu-type opioid receptor (Mus musculus) (UniProt P42866). The experiment in a line: Partial agonist activity at mouse MOR expressed in HEK293T cells assessed as Nb33 recruitment by BRET assay relative to control. It is filed as functional, cell-based. In short, it runs like this: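 HEK293T cells transfected with murine MOR-NanoLuc (1 μg) and Nb33-Venus (4 μg) using PEI and used 48 h later. Cells in PBS given coelenterazine H (5 μM), ligand added at 5 min, BRET read 10 min later. Three-parameter fit; ≥3 independent trials in triplicate.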

Data set [12] can be described thus: Toxicity in C57BL/6 mouse model assessed as conditioned place preference at 10 mg/kg, IP. The following applies: in vivo. It is filed as organism-based. Put shortly: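 Counterbalanced two-compartment place conditioning in C57BL/6J mice. […] Time on drug-paired side over a 20 min test compared with preconditioning by Welch-corrected t test.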
A short description of data set [13]: Toxicity in C57BL/6 mouse model assessed as charcoal distance travel at 15 mg/kg, sc measured after 3 hrs by gastrointestinal transit assay (reference value: 29.5 +/- 1 cm). It is filed as organism-based. The conditions noted are these: in vivo.
Where [14] appears, read: HTLA230, filed as partial agonist.

Active and inactive are the calls of the source. The rule behind the calls is not given here.

T1 sequence (P35372 whole entry): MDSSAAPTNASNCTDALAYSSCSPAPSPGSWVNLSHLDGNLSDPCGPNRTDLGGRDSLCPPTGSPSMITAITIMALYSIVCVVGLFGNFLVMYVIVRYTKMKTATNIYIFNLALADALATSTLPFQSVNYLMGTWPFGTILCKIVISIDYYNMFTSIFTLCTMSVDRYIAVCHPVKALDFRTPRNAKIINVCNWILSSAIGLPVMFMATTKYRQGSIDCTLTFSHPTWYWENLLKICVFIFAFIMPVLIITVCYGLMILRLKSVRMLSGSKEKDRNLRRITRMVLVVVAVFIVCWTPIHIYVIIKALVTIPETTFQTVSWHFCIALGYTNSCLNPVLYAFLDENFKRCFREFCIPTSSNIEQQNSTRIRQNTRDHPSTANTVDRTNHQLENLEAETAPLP
Chain of Voltage-dependent L-type calcium channel subunit alpha-1C (P22002 whole entry): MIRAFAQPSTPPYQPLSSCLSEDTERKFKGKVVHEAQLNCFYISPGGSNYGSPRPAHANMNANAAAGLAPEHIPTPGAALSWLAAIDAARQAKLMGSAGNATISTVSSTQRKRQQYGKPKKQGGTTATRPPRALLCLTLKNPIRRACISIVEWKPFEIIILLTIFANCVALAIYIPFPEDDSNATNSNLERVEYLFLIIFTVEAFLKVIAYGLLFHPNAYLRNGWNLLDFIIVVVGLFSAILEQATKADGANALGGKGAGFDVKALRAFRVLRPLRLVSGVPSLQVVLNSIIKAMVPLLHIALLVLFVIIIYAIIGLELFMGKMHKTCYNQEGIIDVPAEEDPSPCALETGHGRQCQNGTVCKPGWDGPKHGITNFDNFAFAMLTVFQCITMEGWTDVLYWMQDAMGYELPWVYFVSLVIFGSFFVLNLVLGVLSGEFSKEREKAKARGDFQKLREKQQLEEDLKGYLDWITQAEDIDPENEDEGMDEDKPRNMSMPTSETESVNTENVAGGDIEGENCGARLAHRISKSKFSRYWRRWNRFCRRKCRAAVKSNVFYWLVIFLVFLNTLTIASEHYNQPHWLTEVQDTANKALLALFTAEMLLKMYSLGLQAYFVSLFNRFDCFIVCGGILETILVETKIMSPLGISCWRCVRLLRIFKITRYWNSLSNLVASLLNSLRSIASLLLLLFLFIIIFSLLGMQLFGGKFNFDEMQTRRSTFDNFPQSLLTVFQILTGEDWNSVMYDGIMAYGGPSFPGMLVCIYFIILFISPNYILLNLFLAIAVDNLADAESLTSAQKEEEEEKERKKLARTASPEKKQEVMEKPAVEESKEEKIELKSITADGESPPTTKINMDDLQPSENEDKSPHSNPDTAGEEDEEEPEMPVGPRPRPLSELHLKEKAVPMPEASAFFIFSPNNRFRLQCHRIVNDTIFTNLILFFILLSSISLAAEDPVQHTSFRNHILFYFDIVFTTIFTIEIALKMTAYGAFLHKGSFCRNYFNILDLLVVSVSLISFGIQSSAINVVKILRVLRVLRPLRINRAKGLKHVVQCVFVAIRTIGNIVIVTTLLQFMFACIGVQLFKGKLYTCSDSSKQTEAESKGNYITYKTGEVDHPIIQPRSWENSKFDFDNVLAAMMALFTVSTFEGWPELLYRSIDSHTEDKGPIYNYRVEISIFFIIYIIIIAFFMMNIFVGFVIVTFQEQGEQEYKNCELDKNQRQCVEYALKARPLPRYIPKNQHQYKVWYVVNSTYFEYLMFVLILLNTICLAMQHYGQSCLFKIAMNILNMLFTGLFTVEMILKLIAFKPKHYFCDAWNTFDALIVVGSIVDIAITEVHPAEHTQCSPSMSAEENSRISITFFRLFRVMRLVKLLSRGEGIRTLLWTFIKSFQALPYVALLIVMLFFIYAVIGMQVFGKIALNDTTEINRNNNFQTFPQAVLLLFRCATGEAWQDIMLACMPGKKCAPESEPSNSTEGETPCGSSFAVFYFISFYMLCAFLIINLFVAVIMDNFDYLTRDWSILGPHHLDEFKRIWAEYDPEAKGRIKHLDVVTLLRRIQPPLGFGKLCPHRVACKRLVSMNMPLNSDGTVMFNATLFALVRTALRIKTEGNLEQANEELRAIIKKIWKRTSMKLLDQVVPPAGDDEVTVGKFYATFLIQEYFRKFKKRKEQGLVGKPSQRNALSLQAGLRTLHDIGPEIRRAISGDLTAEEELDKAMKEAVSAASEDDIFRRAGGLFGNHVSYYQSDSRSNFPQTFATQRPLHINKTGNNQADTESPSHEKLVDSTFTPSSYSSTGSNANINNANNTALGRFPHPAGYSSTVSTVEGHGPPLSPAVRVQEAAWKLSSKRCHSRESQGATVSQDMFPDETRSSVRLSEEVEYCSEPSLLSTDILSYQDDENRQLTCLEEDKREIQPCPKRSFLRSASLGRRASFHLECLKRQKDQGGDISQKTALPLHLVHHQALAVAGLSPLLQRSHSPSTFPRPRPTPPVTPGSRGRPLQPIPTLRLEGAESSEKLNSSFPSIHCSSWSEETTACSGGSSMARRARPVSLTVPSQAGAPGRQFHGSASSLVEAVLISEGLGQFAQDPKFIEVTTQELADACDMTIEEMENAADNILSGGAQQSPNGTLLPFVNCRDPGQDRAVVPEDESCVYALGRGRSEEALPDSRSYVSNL
Chain of Mu-type opioid receptor (Mus musculus) (P42866 whole entry): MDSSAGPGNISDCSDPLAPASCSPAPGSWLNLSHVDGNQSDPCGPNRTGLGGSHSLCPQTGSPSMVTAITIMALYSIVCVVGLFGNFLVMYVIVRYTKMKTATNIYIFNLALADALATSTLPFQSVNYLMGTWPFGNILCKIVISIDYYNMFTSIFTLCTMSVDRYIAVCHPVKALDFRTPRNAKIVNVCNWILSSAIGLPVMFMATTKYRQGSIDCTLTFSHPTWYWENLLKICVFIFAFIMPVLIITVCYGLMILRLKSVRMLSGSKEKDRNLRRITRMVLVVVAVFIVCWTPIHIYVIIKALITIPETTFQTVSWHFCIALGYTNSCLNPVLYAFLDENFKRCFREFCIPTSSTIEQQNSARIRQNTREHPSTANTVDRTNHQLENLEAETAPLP

Turning to `CC[C@@H]1CN2CC[C@@]3(O)C(=Nc4ccc(-c5ccccc5)c(OC)c43)[C@@H]2C[C@@H]1/C(=C\OC)C(=O)OC`, the EC50 (as a rule, the concentration giving half of the maximal effect) at Mu-type opioid receptor [1] came out at 104 nM. The Emax (usually the maximal effect, on the per cent scale that the assay sets) at Mu-type opioid receptor [2] (filed as agonist) was 88.7%; at Mu-type opioid receptor [3] (HTLA230) it was below 20%.

Regarding `CC[C@@H]1CN2CCc3c([nH]c4cccc(-c5ccoc5)c34)[C@@H]2C[C@@H]1/C(=C\OC)C(=O)OC`, on Mu-type opioid receptor [1], the concentration giving a half-maximal response (EC50) was found to be 93.7 nM. For the same compound, the values for the maximal response (Emax) on Mu-type opioid receptor [2] (filed as agonist) and at Mu-type opioid receptor [3] (HTLA230) were 70.2% and below 20%, respectively.

`CC[C@@H]1CN2CCc3c([nH]c4c(-c5ccccc5)ccc(OC)c34)[C@@H]2C[C@@H]1/C(=C\OC)C(=O)OC`: the EC50 at Mu-type opioid receptor [1] is 1110 nM. Further, the figures for the Emax on Mu-type opioid receptor [2] (filed as agonist) and at Mu-type opioid receptor [3] (HTLA230) were 50.4% and below 20%, respectively.

`CC[C@@H]1CN2CCc3c([nH]c4ccc(C)c(OC)c34)[C@@H]2C[C@@H]1/C(=C\OC)C(=O)OC`: the EC50 on Mu-type opioid receptor [1] was found to be 370 nM. Moreover, the Emax on Mu-type opioid receptor [2] (filed as agonist) is 96.5%; on Mu-type opioid receptor [3] (HTLA230), below 20%.

In the case of `CC[C@@H]1CN2CCc3c([nH]c4c(-c5ccoc5)ccc(OC)c34)[C@@H]2C[C@@H]1/C(=C\OC)C(=O)OC`, the EC50 on Mu-type opioid receptor [1] stood at 186 nM. Also, the Emax is 78.2% on Mu-type opioid receptor [2] (filed as agonist) and below 20% at Mu-type opioid receptor [3] (HTLA230).

Turning to `CC[C@@H]1CN2CCc3c([nH]c4cccc(C)c34)[C@@H]2C[C@@H]1/C(=C\OC)C(=O)OC`, on Mu-type opioid receptor [1], the EC50 is 82.9 nM. For the same compound, the Emax is 97.1% on Mu-type opioid receptor [2] (filed as agonist) and below 20% on Mu-type opioid receptor [3] (HTLA230).

Consider `CC[C@@H]1CN2CCc3c([nH]c4ccc(-c5ccccc5)c(OC)c34)[C@@H]2C[C@@H]1/C(=C\OC)C(=O)OC`, for which the EC50 at Mu-type opioid receptor [1] is 3760 nM. The maximal response (Emax) is 73.9% on Mu-type opioid receptor [2] (filed as agonist) and below 20% on Mu-type opioid receptor [3] (HTLA230).

On to `CC[C@@H]1CN2CCc3c([nH]c4cccc(OC)c34)[C@@H]2C[C@@H]1/C(=C\OC)C(=O)OC`, for which the Emax is 84.7% at Mu-type opioid receptor [2] (filed as agonist) and below 20% at Mu-type opioid receptor [3] (HTLA230).

Consider `CC[C@@H]1CN2CC[C@@]3(O)C(=Nc4cccc(C)c43)[C@@H]2C[C@@H]1/C(=C\OC)C(=O)OC`, for which the EC50 at Mu-type opioid receptor [1] was 5.25 nM; at Mu-type opioid receptor [4], 10400 nM. In addition, the Emax on Mu-type opioid receptor [2] (filed as partial agonist) was 108%; on Mu-type opioid receptor [3] (setting [14]), 110%; at Mu-type opioid receptor [5], 31%; at Mu-type opioid receptor [6], below 20%; at Mu-type opioid receptor [7] it was 60%; in data set [11], 20%. For the same compound, the result (in [8]; on Mu-type opioid receptor [10]) was Active. Further, the outcome in [9] was Active.

As for `CC[C@@H]1CN2CC[C@@]3(O)C(=Nc4cccc(-c5ccccc5)c43)[C@@H]2C[C@@H]1/C(=C\OC)C(=O)OC`, the EC50 on Mu-type opioid receptor [1] is 36.2 nM; at Mu-type opioid receptor [4] it was 19200 nM. Moreover, the Emax at Mu-type opioid receptor [2] (filed as partial agonist) is 108%; on Mu-type opioid receptor [3] (setting [14]), 283%; on Mu-type opioid receptor [5], 31%; on Mu-type opioid receptor [6], below 20%; on Mu-type opioid receptor [7] it was 60%; in data set [11] it was 20%. In addition, the outcome (in data set [8]; at Mu-type opioid receptor [10]) was Active. In addition, the outcome in data set [9] was Active.

In the case of `CC[C@@H]1CN2CC[C@@]3(O)C(=Nc4ccc(C)c(OC)c43)[C@@H]2C[C@@H]1/C(=C\OC)C(=O)OC`, the EC50 on Mu-type opioid receptor [1] is 30.3 nM. The maximum response (Emax) on Mu-type opioid receptor [2] (filed as agonist) was 9.58%; at Mu-type opioid receptor [3] (HTLA230), below 20%.

As to `CC[C@@H]1CN2CCc3c([nH]c4ccc(-c5ccoc5)c(OC)c34)[C@@H]2C[C@@H]1/C(=C\OC)C(=O)OC`, on Mu-type opioid receptor [1], the EC50 worked out at 85.9 nM. The Emax on Mu-type opioid receptor [2] (filed as agonist) is 90.8%; at Mu-type opioid receptor [3] (HTLA230), below 20%.

For `CC[C@@H]1CN2CC[C@@]3(O)C(=Nc4ccc(-c5ccoc5)c(OC)c43)[C@@H]2C[C@@H]1/C(=C\OC)C(=O)OC`, the EC50 at Mu-type opioid receptor [1] was 535 nM; at Mu-type opioid receptor [4] it was 8040 nM. In addition, the results for the Emax on Mu-type opioid receptor [2] (filed as agonist) and on Mu-type opioid receptor [3] (HTLA230) were 100% and 31.3%, respectively.

As for `CC[C@@H]1CN2CC[C@@]3(O)C(=Nc4c(C)ccc(OC)c43)[C@@H]2C[C@@H]1/C(=C\OC)C(=O)OC`, on Mu-type opioid receptor [1], the EC50 worked out at 11.2 nM. In addition, the Emax was 69.3% at Mu-type opioid receptor [2] (filed as agonist) and below 20% at Mu-type opioid receptor [3] (HTLA230).

Regarding `CC[C@@H]1CN2CC[C@@]3(O)C(=Nc4c(-c5ccccc5)ccc(OC)c43)[C@@H]2C[C@@H]1/C(=C\OC)C(=O)OC`, the EC50 on Mu-type opioid receptor [1] was 17500 nM. Also, the Emax at Mu-type opioid receptor [2] and at Mu-type opioid receptor [3] (HTLA230) was below 20% in each case.

On to `CC[C@@H]1CN2CC[C@@]3(O)C(=Nc4cccc(OC)c43)[C@@H]2C[C@@H]1/C(=C\OC)C(=O)OC`, for which the Emax is 95.5% on Mu-type opioid receptor [2] (filed as agonist) and below 20% on Mu-type opioid receptor [3] (HTLA230).

With `CN1CC[C@]23c4c5ccc(O)c4O[C@H]2[C@@H](O)C=C[C@H]3[C@H]1C5` [MORPHINE], the values for the Activity entry in data set [12] and in data set [13] were “Toxic” and 5.07 cm, respectively.

Consider `CC[C@@H]1CN2CCc3c([nH]c4c(C)ccc(OC)c34)[C@@H]2C[C@@H]1/C(=C\OC)C(=O)OC`, for which the EC50 on Mu-type opioid receptor [1] turned out to be 71.4 nM. Moreover, the Emax is 83.9% at Mu-type opioid receptor [2] (filed as agonist) and below 20% at Mu-type opioid receptor [3] (HTLA230).

As to `CC[C@@H]1CN2CCc3c([nH]c4cccc(-c5ccccc5)c34)[C@@H]2C[C@@H]1/C(=C\OC)C(=O)OC`, the EC50 at Mu-type opioid receptor [1] turned out to be 83.2 nM. In addition, the figures for the Emax on Mu-type opioid receptor [2] (filed as agonist) and on Mu-type opioid receptor [3] (HTLA230) were 46.1% and below 20%, respectively.

As to `CC[C@@H]1CN2CC[C@@]3(O)C(=Nc4c(-c5ccoc5)ccc(OC)c43)[C@@H]2C[C@@H]1/C(=C\OC)C(=O)OC`, the EC50 on Mu-type opioid receptor [1] amounted to 1560 nM. Further, the results for the Emax on Mu-type opioid receptor [2] (filed as agonist) and on Mu-type opioid receptor [3] (HTLA230) were 61.8% and below 20%, respectively.

The values are drawn from ChEMBL document CHEMBL5030540 (J Med Chem, 2021).
